{"source": "paper PMC9050161", "about": "(RSC Advances, 2020)", "type_in_all_cases": "biochemical", "key": {"[1]": {"target": "T1, UGT1A7 (Homo sapiens, UniProt Q9HAW7)", "T1 sequence (Q9HAW7 26-530)": "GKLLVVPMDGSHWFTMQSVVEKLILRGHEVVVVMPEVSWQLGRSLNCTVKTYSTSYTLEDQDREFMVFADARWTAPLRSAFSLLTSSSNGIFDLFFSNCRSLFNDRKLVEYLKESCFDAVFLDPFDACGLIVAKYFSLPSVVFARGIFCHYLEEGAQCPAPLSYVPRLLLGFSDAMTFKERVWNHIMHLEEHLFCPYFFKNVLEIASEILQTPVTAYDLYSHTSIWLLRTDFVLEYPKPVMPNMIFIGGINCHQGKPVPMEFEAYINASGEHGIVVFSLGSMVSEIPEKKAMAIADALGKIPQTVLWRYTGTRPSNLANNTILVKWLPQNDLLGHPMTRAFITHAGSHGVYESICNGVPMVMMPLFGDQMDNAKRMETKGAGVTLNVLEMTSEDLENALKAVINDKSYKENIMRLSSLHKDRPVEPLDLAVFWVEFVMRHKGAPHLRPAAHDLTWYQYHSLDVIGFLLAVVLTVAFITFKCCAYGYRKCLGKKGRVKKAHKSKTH", "assay": "Inhibition of UGT1A7", "method_in_brief": "(§1)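 Recombinant human UGTs screened with probe substrates: β-estradiol for UGT1A1, propofol for 1A9, and 4-methylumbelliferone for 1A3, 1A6, 1A7, 1A8, 1A10, 2B4, 2B7, 2B10, 2B15 and 2B17. Incubated at 37 °C without (control) or with test compound at 1, 10 or 100 μM. Glucuronide formation measured relative to control; triplicate.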"}, "[2]": {"target": "T2, UGT2B7 (Homo sapiens, UniProt P16662)", "T2 sequence (P16662 24-529)": "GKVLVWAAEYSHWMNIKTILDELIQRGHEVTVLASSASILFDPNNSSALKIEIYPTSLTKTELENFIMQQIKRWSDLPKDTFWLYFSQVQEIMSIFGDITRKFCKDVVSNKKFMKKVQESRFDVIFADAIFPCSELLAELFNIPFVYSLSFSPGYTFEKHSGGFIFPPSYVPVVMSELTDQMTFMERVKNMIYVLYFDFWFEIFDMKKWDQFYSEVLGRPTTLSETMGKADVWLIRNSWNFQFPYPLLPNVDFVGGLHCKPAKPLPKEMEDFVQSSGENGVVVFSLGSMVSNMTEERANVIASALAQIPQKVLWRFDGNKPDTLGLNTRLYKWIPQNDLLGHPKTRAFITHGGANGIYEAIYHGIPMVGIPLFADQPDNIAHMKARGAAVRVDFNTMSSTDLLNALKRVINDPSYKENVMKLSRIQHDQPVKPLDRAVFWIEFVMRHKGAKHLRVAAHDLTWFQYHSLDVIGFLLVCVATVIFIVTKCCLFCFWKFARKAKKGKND", "assay": "Inhibition of UGT2B7", "method_in_brief": "as §1"}, "[3]": {"target": "UGT1A4 (Homo sapiens, UniProt P22310)", "sequence (P22310 29-534)": "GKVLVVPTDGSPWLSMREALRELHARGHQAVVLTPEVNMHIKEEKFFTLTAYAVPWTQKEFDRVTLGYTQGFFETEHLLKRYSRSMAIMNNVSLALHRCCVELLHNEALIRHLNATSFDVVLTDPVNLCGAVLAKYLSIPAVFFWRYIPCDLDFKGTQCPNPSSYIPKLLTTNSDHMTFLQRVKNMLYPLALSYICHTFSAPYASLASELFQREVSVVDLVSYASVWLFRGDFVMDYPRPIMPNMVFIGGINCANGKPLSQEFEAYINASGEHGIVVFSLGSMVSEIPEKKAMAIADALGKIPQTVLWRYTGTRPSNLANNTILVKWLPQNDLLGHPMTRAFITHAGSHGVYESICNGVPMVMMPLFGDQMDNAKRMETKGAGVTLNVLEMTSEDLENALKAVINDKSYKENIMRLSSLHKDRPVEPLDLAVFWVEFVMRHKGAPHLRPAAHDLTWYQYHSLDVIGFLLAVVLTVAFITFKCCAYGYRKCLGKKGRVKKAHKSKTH", "assay": "Activation of UGT1A4", "method_in_brief": "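Recombinant human UGT1A4 with trifluoperazine (TFP) as substrate for N-glucuronidation, at various TFP concentrations with or without test compound. Triplicate. Data fitted to a mechanistic two-site model assuming a reaction site and an allosteric site.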"}, "[4]": {"target": "UGT2B17 (Homo sapiens, UniProt O75795)", "sequence (O75795 24-530)": "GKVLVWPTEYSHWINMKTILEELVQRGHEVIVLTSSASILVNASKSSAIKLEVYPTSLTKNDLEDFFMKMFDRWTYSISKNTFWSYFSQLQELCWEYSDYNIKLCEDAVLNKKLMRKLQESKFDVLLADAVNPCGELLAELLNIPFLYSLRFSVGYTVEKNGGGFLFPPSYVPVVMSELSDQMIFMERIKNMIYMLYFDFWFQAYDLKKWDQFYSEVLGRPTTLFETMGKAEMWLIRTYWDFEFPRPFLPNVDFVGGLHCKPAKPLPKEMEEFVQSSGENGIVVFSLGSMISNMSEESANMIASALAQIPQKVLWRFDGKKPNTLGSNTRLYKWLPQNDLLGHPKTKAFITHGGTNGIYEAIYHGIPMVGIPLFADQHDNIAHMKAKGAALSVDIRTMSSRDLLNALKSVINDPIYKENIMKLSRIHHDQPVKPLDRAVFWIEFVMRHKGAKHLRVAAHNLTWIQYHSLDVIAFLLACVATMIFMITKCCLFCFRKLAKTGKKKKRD", "assay": "Inhibition of UGT2B17", "settings": "PI-103 1, 10 and 100 μM", "method_in_brief": "as §1"}, "[5]": {"target": "UGT1A10 (Homo sapiens, UniProt Q9HAW8)", "sequence (Q9HAW8 26-530)": "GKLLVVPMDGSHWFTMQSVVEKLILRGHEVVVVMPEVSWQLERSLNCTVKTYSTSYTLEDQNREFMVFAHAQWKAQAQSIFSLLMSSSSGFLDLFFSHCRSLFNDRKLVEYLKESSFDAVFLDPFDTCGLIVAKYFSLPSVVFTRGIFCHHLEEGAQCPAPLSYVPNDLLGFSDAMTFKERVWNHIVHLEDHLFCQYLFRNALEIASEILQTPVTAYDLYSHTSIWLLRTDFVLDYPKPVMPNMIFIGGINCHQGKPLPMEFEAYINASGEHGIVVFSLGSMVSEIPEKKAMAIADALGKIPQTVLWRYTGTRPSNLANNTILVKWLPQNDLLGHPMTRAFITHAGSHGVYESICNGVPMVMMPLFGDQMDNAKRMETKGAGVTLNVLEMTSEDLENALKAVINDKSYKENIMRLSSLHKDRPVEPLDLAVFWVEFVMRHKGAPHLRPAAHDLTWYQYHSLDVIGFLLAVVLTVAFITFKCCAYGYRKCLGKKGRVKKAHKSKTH", "assay": "Inhibition of UGT1A10", "settings": "PI-103 1, 10 and 100 μM", "method_in_brief": "as §1"}, "[6]": {"target": "T3, CYP1A2 (Homo sapiens, UniProt P05177)", "T3 sequence (P05177 1-516)": "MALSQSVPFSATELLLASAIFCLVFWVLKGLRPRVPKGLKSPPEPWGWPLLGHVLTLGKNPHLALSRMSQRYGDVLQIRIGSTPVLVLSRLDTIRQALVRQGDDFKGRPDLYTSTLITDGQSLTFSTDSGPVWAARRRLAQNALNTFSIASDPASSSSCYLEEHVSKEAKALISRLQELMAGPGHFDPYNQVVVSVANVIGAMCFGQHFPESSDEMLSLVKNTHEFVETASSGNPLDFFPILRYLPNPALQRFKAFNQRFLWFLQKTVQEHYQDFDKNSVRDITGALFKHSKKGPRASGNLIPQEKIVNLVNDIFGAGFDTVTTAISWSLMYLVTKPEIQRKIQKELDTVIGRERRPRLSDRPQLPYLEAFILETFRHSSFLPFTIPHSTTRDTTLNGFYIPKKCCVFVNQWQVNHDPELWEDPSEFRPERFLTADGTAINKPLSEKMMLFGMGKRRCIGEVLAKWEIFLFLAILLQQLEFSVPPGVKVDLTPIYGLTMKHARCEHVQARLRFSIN", "assay": "Inhibition of CYP1A2", "method_in_brief": "(§2)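 Recombinant human CYPs at 0.05 mg mL−1 protein, each with its probe substrate near Km: ethoxyresorufin 1 μM (CYP1A1), phenacetin 100 μM (CYP1A2), nifedipine 40 μM (CYP3A4, 3A5). Incubated at 37 °C without (control) or with test compound at 1, 10 and 100 μM. Supernatant analysed by UHPLC-TQD-MS; activity relative to control; triplicate.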"}, "[7]": {"target": "T4, UGT1A3 (Homo sapiens, UniProt P35503)", "T4 sequence (P35503 29-534)": "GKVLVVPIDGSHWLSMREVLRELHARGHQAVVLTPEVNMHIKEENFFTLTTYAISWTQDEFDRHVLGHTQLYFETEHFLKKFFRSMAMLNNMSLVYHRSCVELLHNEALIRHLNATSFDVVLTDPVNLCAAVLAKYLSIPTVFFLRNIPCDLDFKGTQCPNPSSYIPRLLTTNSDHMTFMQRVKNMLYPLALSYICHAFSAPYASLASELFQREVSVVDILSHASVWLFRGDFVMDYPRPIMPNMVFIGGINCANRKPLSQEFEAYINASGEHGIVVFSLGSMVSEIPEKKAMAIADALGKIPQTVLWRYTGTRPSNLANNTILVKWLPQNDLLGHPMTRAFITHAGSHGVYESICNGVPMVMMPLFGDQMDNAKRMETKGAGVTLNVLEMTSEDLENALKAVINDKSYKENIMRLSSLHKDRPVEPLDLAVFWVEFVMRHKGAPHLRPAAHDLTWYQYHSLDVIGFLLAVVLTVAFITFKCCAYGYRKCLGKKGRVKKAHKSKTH", "assay": "Inhibition of UGT1A3", "method_in_brief": "as §1"}, "[8]": {"target": "CYP3A4 (Homo sapiens, UniProt P08684)", "sequence (P08684 whole entry)": "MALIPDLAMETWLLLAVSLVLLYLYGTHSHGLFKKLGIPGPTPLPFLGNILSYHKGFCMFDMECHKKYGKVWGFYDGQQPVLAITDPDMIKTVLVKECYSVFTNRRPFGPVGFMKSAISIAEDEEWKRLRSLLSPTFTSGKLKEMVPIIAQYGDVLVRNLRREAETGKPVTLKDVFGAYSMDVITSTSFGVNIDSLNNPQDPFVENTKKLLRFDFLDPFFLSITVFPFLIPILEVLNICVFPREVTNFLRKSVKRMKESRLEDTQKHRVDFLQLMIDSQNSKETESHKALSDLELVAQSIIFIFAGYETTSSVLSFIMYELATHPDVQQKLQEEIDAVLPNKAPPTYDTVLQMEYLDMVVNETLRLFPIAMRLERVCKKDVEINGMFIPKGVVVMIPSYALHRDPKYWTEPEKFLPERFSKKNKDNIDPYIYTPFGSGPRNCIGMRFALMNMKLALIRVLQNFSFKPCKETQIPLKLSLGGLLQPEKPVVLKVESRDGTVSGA", "assay": "Inhibition of CYP3A4", "settings": "PI-103 1, 10 and 100 μM", "method_in_brief": "as §2"}}, "data": [{"smiles": "Oc1cccc(-c2nc(N3CCOCC3)c3oc4ncccc4c3n2)c1", "note": "[PI-103]", "values": [{"measurement": "IC50", "setting": "[1]", "value": "6.25 ± 0.84", "unit": "µM"}, {"measurement": "Ki", "setting": "[1]", "value": "5.64 ± 0.6", "unit": "µM"}, {"measurement": "Type of inhibition", "setting": "[1]; UGT1A7, 4-MU", "value": "Noncompetitive"}, {"measurement": "IC50", "setting": "[2]", "value": "1.59 ± 0.21", "unit": "µM"}, {"measurement": "Ki", "setting": "[2]", "value": "1.35 ± 0.15", "unit": "µM"}, {"measurement": "Type of inhibition", "setting": "[2]; UGT2B7, 4-MU", "value": "Noncompetitive"}, {"measurement": "Ki", "setting": "[3]", "value": 13.8, "unit": "µM"}, {"measurement": "maximal rate change (activation of UGT1A4)", "setting": "[3]; TFP-N-glucuronidation", "value": 1.6, "unit": "fold"}, {"measurement": "inhibitory effect", "setting": "[4]", "value": "negligible"}, {"measurement": "inhibitory effect", "setting": "[5]", "value": "negligible"}, {"measurement": "IC50", "setting": "[6]", "value": "0.37 ± 0.04", "unit": "µM"}, {"measurement": "Ki", "setting": "[6]", "value": "0.38 ± 0.03", "unit": "µM"}, {"measurement": "residual activity", "setting": "[6]; CYP1A2, 100 μM PI-103", "value": "8.63 % of the negative control"}, {"measurement": "Type of inhibition", "setting": "[6]; CYP1A2, phenacetin", "value": "Noncompetitive"}, {"measurement": "IC50", "setting": "[7]", "value": "6.89 ± 0.73", "unit": "µM"}, {"measurement": "Ki", "setting": "[7]", "value": "2.58 ± 0.84", "unit": "µM"}, {"measurement": "Type of inhibition", "setting": "[7]; UGT1A3, 4-MU", "value": "Mixed-type"}, {"measurement": "α", "setting": "[7]; UGT1A3, 4-MU, mixed-type model (selected)", "value": "2.97 ± 1.61"}, {"measurement": "inhibitory effect", "setting": "[8]", "value": "negligible or weak"}]}]}
